A selection: hits, their analogues and other compounds. The true share with any hit is near 4.5%.
TAAR1 ag = agonists of human TAAR1. Q96RJ0. CHO RD-HGA16 TAAR1, Fluo-8 calcium fluorescence; vehicle wells 0%, saturating PEA agonist 100%. 360,000 compounds, 0.99% hits. activation, % at 3 µM;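 active = activation above the mean activation of all test compounds in the run plus 3 SD, cut at about 38% in these data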
Target sequence (Q96RJ0 whole entry, looked up): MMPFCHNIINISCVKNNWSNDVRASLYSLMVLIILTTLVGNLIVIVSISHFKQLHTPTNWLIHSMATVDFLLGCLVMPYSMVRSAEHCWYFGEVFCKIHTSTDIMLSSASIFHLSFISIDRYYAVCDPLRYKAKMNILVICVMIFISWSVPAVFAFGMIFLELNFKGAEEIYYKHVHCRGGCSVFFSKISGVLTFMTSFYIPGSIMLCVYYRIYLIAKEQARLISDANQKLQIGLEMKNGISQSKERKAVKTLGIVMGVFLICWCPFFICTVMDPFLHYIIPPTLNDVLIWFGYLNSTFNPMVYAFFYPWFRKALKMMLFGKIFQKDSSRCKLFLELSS
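System: CHO-derived RD-HGA16 cells with stable Gα16 and human TAAR1. Times: 17-24 h plating, Fluo-8 75 min 37 °C, 30 min RT. Measured by: calcium-sensitive Fluo-8 signal, excitation 470-495, emission 515-575 nm. Read-out basis: % activation relative to PEA EC100 response. Control set: DMSO and PEA EC100. Repeats: no replicates (n 1).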
CHO parental Ca = signal in parental CHO cells, OX1R antagonist counter-screen; inhibition, % at 5.6 µM; AID 463079; parental CHO-K1, ATP-induced calcium, Fluo-8 fluorescence; 330,000 compounds, 0.63% hits;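 active = inhibition above that plate's mean sample inhibition plus 3 SD, cut at about 26% in these data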
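Test system: untransfected parental CHO cell line; also added: ATP stimulus; dosing: 5.6 µM, single dose; signal: calcium-sensitive Fluo-8 fluorescence; measure: percent inhibition of ATP-evoked calcium rise, normalized to controls; benchmarks: low control ATP plus DMSO, high control DMSO only; replication: one well per compound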
TAAR1 antag = antagonists of human TAAR1. Q96RJ0. CHO RD-HGA16 TAAR1, Fluo-8 calcium fluorescence, antagonist. inhibition, % at 3 µM. 360,000 compounds, 1.5% hits. AID 624466;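 active = inhibition above a per-plate cutoff, the mean inhibition of test compounds on that plate plus 3 SD, cut at about 49% in these data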
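Test system: CHO RD-HGA16 cells bearing hTAAR1 | Reagent: β-PEA, EC80 | Compound dosing: 3 µM, single point | Schedule: Dye loading 75 min at 37 °C, then 30 min room temperature | Signal: Calcium fluorescence with Fluo-8 | Evaluation: Percent inhibition of PEA-evoked calcium signal, max/basal emission ratio | Control set: DMSO-only wells and EC80 β-PEA-stimulated wells | Repeats: Singlicate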
OX1R antag-1 = human HCRTR1 antagonism. 330,000 compounds, 0.43% hits. CHO/OX1R cells, Fluo-8 calcium fluorescence, orexin A. O43613. AID 434989. inhibition, % at 5 µM;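 active = inhibition above its plate's threshold, mean inhibition of all tested compounds on the plate plus 3 SD, cut at about 37% in these data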
GPR7 antagonist = antagonists of human GPR7 (neuropeptides B/W receptor 1); P48145; GPR7-expressing cells, fluorescence antagonist assay; inhibition, % at 4.4 µM; 290,000 compounds, 1.1% hits; AID 1861; in the data active = inhibition above about 16%, passing the limit was not always enough;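 note: cells stimulated with the agonist NPW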
OX1R antag-2 = antagonists of human orexin 1 receptor (OX1R). inhibition, % at 6.6 µM. 330,000 compounds, 1.8% hits. OX1R-expressing cells, FRET antagonist read-out; in the data active = inhibition mostly above about 38%, no sharp cut-off; inactive = mostly below about 40%
nonsel antag count = counter-screen for TAAR1 antagonists: nonselective antagonists. shares compounds with TAAR1 antag. AID 651780. counterscreen cell line, calcium fluorescence, antagonist mode. 2,400 compounds, 77% hits. inhibition, % at 3 µM; in the data active = inhibition above about 22%;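 note: CHO-Ga16 host cells stimulated with ATP at an EC80 level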
TAAR1 antag conf = human TAAR1 antagonism, confirmed | shares compounds with TAAR1 antag | TAAR1-expressing cells, fluorescence antagonist read-out | inhibition, % at 3 µM | 2,400 compounds, 40% hits; in the data active = inhibition above about 49%;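 note: CHO-Ga16 host cells challenged with agonist PEA near its EC80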
Ga16 ag counter = nonselective Ga16 agonist in TAAR1 antagonist counter-screen; shares compounds with TAAR1 antag; Ga16-expressing cells, calcium fluorescence, agonist counterscreen; activation, % at 3 µM; 2,400 compounds, 18% hits; AID 651953; in the data active = activation above about 12%
TAAR1 ag counter = counter-screen for human TAAR1 antagonists: TAAR1 agonists; shares compounds with TAAR1 antag; hTAAR1 cell line, fluorescence activation, agonist mode; activation, % at 3 µM; 2,400 compounds, 2% hits; AID 651955; in the data active = activation above about 37%;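 note: CHO cells stably expressing TAAR1 with calcium dye readout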
Each line names hits and unclear results; the compound was inactive in the other large screens (follow-up assays come after a bar, where shown).

COc1ccccc1N(C)S(=O)(=O)c1ccc(C(=O)Nc2cc(OC)c(OC)c(OC)c2)cc1	TAAR1 antag 56.9 (no result: CHO parental Ca, OX1R antag-1, GPR7 antagonist, OX1R antag-2) | nonsel antag count 22.6 | TAAR1 antag conf inactive | Ga16 ag counter inactive | TAAR1 ag counter inactive
CC1(c2nnc(-c3ccc(Cl)cc3)o2)CC(c2c(Cl)cccc2Cl)=NO1 (stereo not drawn)	TAAR1 antag 56.4 (no result: GPR7 antagonist) | nonsel antag count 22.9 | TAAR1 antag conf inactive | Ga16 ag counter inactive | TAAR1 ag counter inactive
CN(c1ccccc1)S(=O)(=O)c1cccc(NC(=O)c2cc(=O)c3ccccc3o2)c1	TAAR1 antag 74.3 | nonsel antag count 40.3 | TAAR1 antag conf 56.6 | Ga16 ag counter 11.5 | TAAR1 ag counter inactive
S=C(Nc1ccc(Br)cc1)NC1CCCC1	none
Cc1cccc(C)c1NC(=O)CNC(=O)c1ccccc1OCc1ccccc1	none (no result: GPR7 antagonist)
C[C@H]1CNC(=O)c2c(C(=O)Nc3ccc(CNC(=O)OC(C)(C)C)cc3)ncn21	TAAR1 antag 55 (no result: CHO parental Ca, OX1R antag-1, GPR7 antagonist, OX1R antag-2) | nonsel antag count 34 | TAAR1 antag conf inactive | Ga16 ag counter inactive | TAAR1 ag counter inactive
CC(C)(C)[C@H]1CCC(=O)N([C@H](CN=[N+]=[N-])Cc2ccccc2)CC1	none
CC1CCN(C(=S)Nc2ccc(SC(F)F)cc2)CC1	none
Cc1ccc(Cn2cc(SCC(=O)Nc3nccs3)c3ccccc32)cc1	none
Cc1ccc(CNS(=O)(=O)CCNC(=O)c2ccc3c(c2)OCO3)cc1	none (no result: GPR7 antagonist)
COc1ccc(CCC(=O)NCCS(=O)(=O)N2CCN(c3ccc(OC)cc3)CC2)cc1	TAAR1 antag 62 | nonsel antag count 29 | TAAR1 antag conf 54 | Ga16 ag counter 15 | TAAR1 ag counter inactive
O=C(COC(=O)c1c2c(nc3ccccc13)CCCC2)c1cccs1	TAAR1 antag 53 | nonsel antag count 26 | TAAR1 antag conf inactive | Ga16 ag counter inactive | TAAR1 ag counter inactive
O=C(N=Nc1c(O)[nH]c2ccccc12)c1cc(-c2ccc(F)cc2)n[nH]1	TAAR1 antag 65 | nonsel antag count inactive | TAAR1 antag conf inactive | Ga16 ag counter inactive | TAAR1 ag counter inactive
COc1ccc(OC)c(NC(=O)C2CCCN(S(=O)(=O)c3cccc4nsnc34)C2)c1 (stereo not drawn)	none
CNC[C@H]1Oc2ccc(NC(=O)Nc3ccccc3)cc2CC(=O)N([C@H](C)CO)C[C@H]1C	none (no result: GPR7 antagonist)
O=C(COC(=O)c1ccc(S(=O)(=O)N2CCCC2)cc1)Nc1ccccc1	none (no result: GPR7 antagonist)
CC(=O)Nc1ccc(C(=O)Nc2cccc(S(=O)(=O)N(C)c3ccccc3)c2)cc1	TAAR1 antag 52.1 (no result: GPR7 antagonist) | nonsel antag count 32.7 | TAAR1 antag conf inactive | Ga16 ag counter inactive | TAAR1 ag counter inactive
CN1OC[C@@H]2CN3C(=Nc4cc(C(F)(F)F)cc(C(F)(F)F)c4)Sc4ccccc4[C@@H]3C[C@@H]21	none (no result: CHO parental Ca, OX1R antag-1, GPR7 antagonist, OX1R antag-2)
Cc1nn(-c2ccccc2)c(Cl)c1C(=O)N1CCN(c2ncnc3c2cnn3-c2ccccc2)CC1	CHO parental Ca 78, TAAR1 antag 78, OX1R antag-1 51, OX1R antag-2 83 | nonsel antag count 52 | TAAR1 antag conf 63 | Ga16 ag counter 13 | TAAR1 ag counter inactive
N#Cc1c(-c2ccccc2)cc2nc3ccccc3n2c1N	none
COc1cccc(CNC(=O)COC(=O)c2nc(Cl)c(Cl)c(Cl)c2Cl)c1	none (no result: GPR7 antagonist)

Screens deposited in PubChem by The Scripps Research Institute Molecular Screening Center.
